# PPC-1+TRAIL kill: PPC-1 cancer cell killing with TRAIL present; PPC-1 cells + TRAIL, ATPLite viability luminescence; 220,000 compounds, 0.41% hits; cell killing (% activity), % at 4 µM or 5 µM;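 active means cell killing above 50% in the first pass at 4 µM, then a duplicate retest at 5 µM averaging 50% or more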
# C8 TRAIL sens: sensitizes caspase-8 expressing cells to TRAIL. NB7+C8 cells + TRAIL, ATPlite viability luminescence. inhibition (viability loss, TRAIL sensitization), % at 10 µM. 360,000 compounds, 1% hits;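 active means compounds causing at least 50% loss of cell viability in the single-dose screen, relative to plate controls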
# FLuc inh counter: counter-screen for luciferase assay inhibitors: firefly luciferase inhibition; ATPLite firefly luciferase biochemical luminescence, 10 min; inhibition, % at 10 µM; 200,000 compounds, 1.5% hits; P08659;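 active means inhibition above about 50% when tested at 10 µM, limit read from the data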
# Target sequence (P08659 whole entry, looked up): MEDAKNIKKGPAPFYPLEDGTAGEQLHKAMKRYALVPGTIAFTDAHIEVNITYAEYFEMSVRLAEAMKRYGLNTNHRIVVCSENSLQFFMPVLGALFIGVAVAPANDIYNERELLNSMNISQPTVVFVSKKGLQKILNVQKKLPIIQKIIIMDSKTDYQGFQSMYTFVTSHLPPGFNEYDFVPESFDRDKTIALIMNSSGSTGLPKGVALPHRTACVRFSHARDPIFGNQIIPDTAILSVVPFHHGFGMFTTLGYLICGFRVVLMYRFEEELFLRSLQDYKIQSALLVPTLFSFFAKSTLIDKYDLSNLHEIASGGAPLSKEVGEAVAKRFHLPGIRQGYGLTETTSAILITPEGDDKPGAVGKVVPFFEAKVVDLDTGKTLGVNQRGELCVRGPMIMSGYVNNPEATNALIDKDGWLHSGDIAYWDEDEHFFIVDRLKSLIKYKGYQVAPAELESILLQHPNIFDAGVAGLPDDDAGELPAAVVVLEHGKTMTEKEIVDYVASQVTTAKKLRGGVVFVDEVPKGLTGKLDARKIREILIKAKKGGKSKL
# FLuc act counter: affects firefly luciferase, flagging false hits in luciferase stimulation screens. P08659. ATPlite luciferase biochemical, luminescence, 10 min; 0 = ATP-free wells, 1 = DMSO control. activation factor at 10 µM. 200,000 tested, under 10 active. AID 1027;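 active means luciferase activation factor, scaled between plate controls, of at least 2 with compound at 10 µM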
#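 System: Luciferase/luciferin detection reagent, cell-free biochemical luciferase assay | Medium: PBS buffer for ATP | Dosing: Test compounds dosed from 2 mM stocks in 100% DMSO | Timing: 10 min at ambient temperature | Signal: Luminescence measurement of luciferase light output | Evaluation: Luciferase activation, seen as luminescence increase over controls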
# HSP90 inh: inhibitors of HSP90 luciferase refolding in rabbit reticulocyte lysate; inhibition, % at 5.6 µM; 290,000 compounds, 0.91% hits; luciferase refolding luminescence, 3 h; AID 1789;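 active means inhibition above the screen-wide mean plus 3 SD, computed separately per campaign, cut at about 16% in these data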;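 further: inhibitors lower the luminescence because luciferase stays unfolded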
# PPC-1 tox: kills PPC-1 cells. AID 1447. shares compounds with PPC-1+TRAIL kill. PPC-1 viability, ATPlite luminescence, overnight. cytotoxicity, % at 5 µM. 1,200 compounds, 50% hits;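 active means reconfirmed compounds whose average cytotoxicity reaches 50% or more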
# HSP90 inh confirm: confirmation of HSP90 inhibitors; inhibition, % at 5.9 µM; shares compounds with HSP90 inh; rabbit reticulocyte lysate, luciferase refolding luminescence, 3 h; 2,300 compounds, 64% hits; in the data active means inhibition above about 18%
# luciferase ctr: counter-screen for HSP90 inhibitors: inhibitors of firefly luciferase. shares compounds with HSP90 inh. purified native firefly luciferase, luminescence. 2,300 compounds, 48% hits. AID 1847. inhibition, % at 5.9 µM;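 active means inhibition above the mean inhibition of all tested sample wells plus 3 SD, cut at about 10% in these data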
# A number is an active result; - = inactive; . = not tested or not shown. Rows were chosen to be rich in hits. Some 2% of all compounds tested hit in one or more screens of this group.
SMILES,PPC-1+TRAIL kill,C8 TRAIL sens,FLuc inh counter,FLuc act counter,HSP90 inh,PPC-1 tox,HSP90 inh confirm,luciferase ctr
O=C(NCc1ccc(Cl)cc1)N1CCN(S(=O)(=O)c2ccccc2)CC1,.,-,.,.,38,.,-,-
COc1cc(SC)ccc1C(=O)Nc1ccc(Cl)cn1,87.0,90.3,94.3,-,26.1,87.3,89.7,84.2
Nc1ccc(C(=O)Nc2ccc(Nc3ccncc3)cc2)c([N+](=O)[O-])c1,.,-,.,.,.,.,.,.
c1ccc(-c2nc3cc4ccccc4cc3[nH]2)nc1,89.1,86.3,95.4,-,25.8,90.0,72.1,65.6
CCOC(=O)/C(C#N)=C/c1cc(C)n(-c2ccccc2)c1C,-,50,76,-,54,.,65,64
O=C(Nc1nc2ccccc2[nH]1)c1ccc(F)cc1,72.5,82.7,91.3,-,34.8,71.8,57.4,43.6
Cc1ccc(C(=O)CN2C(=O)c3ccccc3S2(=O)=O)cc1,-,-,.,.,24.4,-,56.7,-
Cc1onc(-c2ccccc2Cl)c1C(=O)N1CCCC1,.,-,.,.,-,.,.,.
CC1CN(C(=O)c2ccc3c(c2)OCO3)CC(C)O1 (stereo unspecified),-,-,-,-,-,-,.,.
C#CCn1cc(/C=C2\NC(=O)NC2=O)c2ccccc21,.,-,.,.,67,.,53,-
C=CCn1c(C)cc(C(=O)Cn2nc(C(=O)O)c3ccccc3c2=O)c1C,-,78,92,-,51,-,71,20
N#Cc1c(SCC(=O)N2CCCCC2)nsc1SCC(=O)N1CCCCC1,-,-,-,-,-,-,.,.
Cc1ccc2c(c1)sc(=NC(=O)c1cccs1)n2C,88.3,91.4,94.6,-,27.6,84.9,83.9,79.7
N/C(=N\OCc1ccc([N+](=O)[O-])cc1)c1ccccn1,86,.,96,-,84,85,91,86
Clc1ccc(-c2nc3nc4ccccc4nc3n2Cc2ccco2)cc1,-,-,-,-,-,-,.,.
CC(=O)CSc1nnc(-c2ccc3c(c2)OCO3)o1,-,-,67,-,18,-,37,-
O=C(Nc1nc2ccccc2[nH]1)c1ccccc1F,77.2,89.7,95.8,-,84.2,79.3,94.6,88.0
C[C@@H]1CCCCO[C@H](CN(C)Cc2ccc(C(=O)O)cc2)[C@H](C)CN([C@@H](C)CO)C(=O)c2cc(NC(=O)Nc3ccc(C(F)(F)F)cc3)ccc2O1,.,-,.,.,.,.,.,.
COc1ccc(-c2cn3cc(C)ccc3n2)cc1F,74,73,93,-,48,74,63,58
Cc1ccn2cc(-c3ccc(Br)cc3)nc2c1,82,86,.,.,40,83,60,62
Cc1cc(N2CCOCC2)n2ncc(-c3ccccc3)c2n1,-,69.5,84.4,-,51.0,-,67.1,62.4
Cc1cc(C)cc(OCC(=O)NC2=NCCS2)c1,-,-,-,-,-,-,.,.
C[C@]12c3[nH]c4cc(-c5ccco5)ccc4c3CCN1C(=O)[C@@H](CC(=O)NCCCn1ccnc1)C[C@@H]2C(=O)N1CCOCC1,.,-,.,.,.,.,.,.
O=C(/C=C/Nc1cccc(C(F)(F)F)c1)c1ccco1,.,-,-,-,-,.,.,.
Cc1ccc(CNC(=O)CCCc2cn(C)c3ccccc23)cc1,.,-,.,.,-,.,.,.
SMILES,PPC-1+TRAIL kill,C8 TRAIL sens,FLuc inh counter,FLuc act counter,HSP90 inh,PPC-1 tox,HSP90 inh confirm,luciferase ctr
COc1ccc(C(=O)Nc2ccc3c(c2)OCCO3)cc1,75,72,90,-,28,73,46,27
N/C(=N\OC(=O)c1ccccc1)c1ccccn1,-,-,96,-,58,52,38,87
N/C(=N\OC(=O)c1ccc2ccccc2c1)c1ccccn1,53.1,71.2,90.0,-,66.5,58.7,58.8,78.8
O=C(N/N=C/c1ccc2c(c1)OCO2)c1ccccn1,58.5,72.9,87.8,-,27.6,59.8,56.9,35.8
CCOC(=O)c1cc(=O)n2[nH]c(-c3ccc(C)cc3)cc2n1,-,-,-,-,-,.,.,.
Cc1ccc(C)c(-c2nc3cc(N)ccc3o2)c1,-,-,-,-,-,.,.,.
Cc1cc(C(=O)Cn2nnc3ccccc3c2=O)c(C)n1-c1ccccc1F,69.1,81.1,85.3,-,61.6,69.6,70.1,54.3
CCNC(=S)NNC(=O)c1cc(-c2ccc(OCC)cc2)nc2ccccc12,93,86,98,-,50,93,74,25
CN(C)C1=NC(=O)/C(=C\c2ccccc2)S1,-,-,-,-,38,.,-,-
Cc1ccc(Cc2cnc(NC(=O)c3cccs3)s2)cc1,-,-,-,-,-,.,.,.
Cc1cc(C(=O)CCl)c(C)n1CCc1ccccc1,-,.,-,-,-,.,.,.
O=C(Nc1nccs1)c1cc2c(s1)CCCCC2,84,90,94,-,59,78,86,81
Oc1ccc(/C=N/Nc2cccc3cccnc23)c(O)c1,-,-,-,-,-,.,.,.
O=C(Nc1nc2ccccc2[nH]1)c1ccccc1,62,84,88,-,17,60,57,39
Cc1ccc(NC(=O)c2ccc3c(c2)OCCO3)cc1,56,67,89,-,20,56,51,45
O=C(NC1CCCC1)C(C1CC1)n1c(-c2cc3ccccc3[nH]2)nc2ccccc21 (stereo unspecified),.,-,.,.,.,.,.,.
Cc1cc(/C=N/NC(=O)c2cccs2)c(C)n1-c1ccccc1,69,61,91,-,57,68,71,66
O=C1CCC(C(=O)OCC(=O)Nc2ccc(SC(F)F)cc2)=NN1,.,-,.,.,.,.,.,.
O=C(COc1ccc(S(=O)(=O)NC2CCCCC2)cc1)NCC1CCCO1 (stereo unspecified),-,-,-,-,-,-,.,.
CC(=O)Nc1cccc(-c2ccnc3c2CC(C(=O)NCc2ccc(F)c(F)c2)O3)c1 (stereo unspecified),.,-,.,.,.,.,.,.
CNc1ncnc2c1ncn2[C@H]1CN(Cc2ccccc2)C[C@@H](CO)O1,.,-,.,.,.,.,.,.
CC(C)Sc1nc(SCC(=O)O)c2c3c(sc2n1)COC(C)(C)C3,-,-,.,.,-,.,.,.
COc1ccc(C2c3[nH]c4ccccc4c3C[C@H]3C(=O)N(c4ccccc4C(=O)N4CCC[C@H]4C(=O)O)C(=O)N23)cc1 (stereo partly specified),.,-,.,.,-,.,.,.
O=C(NC(=S)NCc1ccccc1)c1cccc(Cl)c1,.,-,.,.,-,.,.,.
CCc1ccc(NC(=O)c2ccc3nc(N)sc3c2)cc1,-,-,-,-,-,.,.,.
SMILES,PPC-1+TRAIL kill,C8 TRAIL sens,FLuc inh counter,FLuc act counter,HSP90 inh,PPC-1 tox,HSP90 inh confirm,luciferase ctr
CC(=O)Nc1nnc(SCC(=O)N2CCCc3ccccc32)s1,-,-,-,-,-,.,.,.
Cc1cc(C)cc(C(=O)Nc2nnc(SCC(=O)N3CCCc4ccccc43)s2)c1,-,-,-,-,-,.,.,.
Cc1ccc(CNc2nc3ccccc3s2)s1,74.5,78.3,89.9,-,35.9,74.7,67.9,61.1
Cc1nnc(NC(=O)c2sc3ccccc3c2Cl)s1,81.0,86.9,96.7,-,18.0,81.0,34.7,18.5
COc1ccc(NC(=O)Cn2cnc3sc(C)c(S(=O)(=O)N4CCOCC4)c3c2=O)c(OC)c1,-,-,-,-,-,.,.,.
CC(=O)N1CCN(Cc2cc(=O)oc3cc(C)cc(C)c23)CC1,.,-,.,.,.,.,.,.
COc1ccc(-c2nnc(SCC(=O)c3cc(C)n(Cc4cccs4)c3C)o2)cc1,-,-,-,-,-,.,.,.

# High-throughput results: PubChem BioAssay, several laboratories
